# Activity calls are given as the source filed them. The calls are words filed in the database; no cut-off is given here.
# Assays:
# HL-60 [1] = assay: Induction of apoptosis in human HL-60 cells assessed as viable cells at 20 uM incubated for 24 hrs by propidium iodide and annexin-V FITC staining based FACS analysis (reference value: 96.3 %); format: functional; conditions: read-out: Activity
# Histone deacetylase 2 [2] = biological target: T1, Histone deacetylase 2 (Homo sapiens, UniProt Q92769); assay: Inhibition of HDAC2 in human HL-60 cells assessed as increase in Ac-H3 level at 2 uM incubated for 24 hrs by Western blot analysis; format: cell-based
# T1 sequence (Q92769 whole entry): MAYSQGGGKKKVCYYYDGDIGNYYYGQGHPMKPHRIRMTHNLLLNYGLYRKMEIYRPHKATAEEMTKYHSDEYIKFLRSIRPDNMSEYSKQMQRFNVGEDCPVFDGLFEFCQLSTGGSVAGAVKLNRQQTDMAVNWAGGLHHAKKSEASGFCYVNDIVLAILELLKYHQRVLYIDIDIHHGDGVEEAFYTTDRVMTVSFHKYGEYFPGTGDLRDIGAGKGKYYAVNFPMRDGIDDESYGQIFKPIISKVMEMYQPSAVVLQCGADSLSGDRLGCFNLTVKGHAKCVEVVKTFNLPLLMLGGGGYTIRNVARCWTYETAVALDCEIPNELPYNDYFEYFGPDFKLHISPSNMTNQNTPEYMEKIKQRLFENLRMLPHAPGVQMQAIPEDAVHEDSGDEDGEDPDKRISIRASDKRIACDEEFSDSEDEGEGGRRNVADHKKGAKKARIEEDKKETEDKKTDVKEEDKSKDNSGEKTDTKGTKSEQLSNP
# Procedure, shortened: (§1)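 Compound given to HL-60 cells for 24 h at the stated concentrations, then lysed. Acetyl-histone H3 and acetyl-α-tubulin levels were read by Western blot, with total H3, α-tubulin or β-actin as references.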
# HL-60 [3] = assay: Induction of apoptosis in human HL-60 cells assessed as early apoptotic cells at 40 uM incubated for 24 hrs by propidium iodide and annexin-V FITC staining based FACS analysis (reference value: 2.0 %); format: functional
# HL-60 [4] = assay: Induction of apoptosis in human HL-60 cells assessed as cleavage of caspase-3 at 20 uM after 24 hrs Western blot analysis; format: functional, cell-based
# Procedure, shortened: (§2)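 HL-60 cells were treated for 24 h at the indicated concentrations, then analysed by Western blot. Blots were probed for cleavage of PARP and caspase-3, -8 and -9. Ac-H3, Ac-α-tubulin and β-actin were also detected, with β-actin as the loading reference.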
# HL-60 [5] = assay: Induction of apoptosis in human HL-60 cells assessed as viable cells at 40 uM incubated for 24 hrs by propidium iodide and annexin-V FITC staining based FACS analysis (reference value: 96.3 %); format: functional; conditions: read-out: Activity
# HL-60 [6] = assay: Induction of apoptosis in human HL-60 cells assessed as cleavage of PARP at 20 uM after 24 hrs Western blot analysis; format: functional, cell-based; procedure, shortened: as §2
# Histone deacetylase 1 [7] = biological target: T2, Histone deacetylase 1 (Homo sapiens, UniProt Q13547); assay: Inhibition of recombinant full length C-terminal FLAG/His-tagged human HDAC1 expressed in baculovirus infected Sf9 cells using Boc-Lys(Ac)-AMC as substrate preincubated for 15 mins followed by substrate addition and measured after 60 mins by fluorescence based assay
# T2 sequence (Q13547 whole entry): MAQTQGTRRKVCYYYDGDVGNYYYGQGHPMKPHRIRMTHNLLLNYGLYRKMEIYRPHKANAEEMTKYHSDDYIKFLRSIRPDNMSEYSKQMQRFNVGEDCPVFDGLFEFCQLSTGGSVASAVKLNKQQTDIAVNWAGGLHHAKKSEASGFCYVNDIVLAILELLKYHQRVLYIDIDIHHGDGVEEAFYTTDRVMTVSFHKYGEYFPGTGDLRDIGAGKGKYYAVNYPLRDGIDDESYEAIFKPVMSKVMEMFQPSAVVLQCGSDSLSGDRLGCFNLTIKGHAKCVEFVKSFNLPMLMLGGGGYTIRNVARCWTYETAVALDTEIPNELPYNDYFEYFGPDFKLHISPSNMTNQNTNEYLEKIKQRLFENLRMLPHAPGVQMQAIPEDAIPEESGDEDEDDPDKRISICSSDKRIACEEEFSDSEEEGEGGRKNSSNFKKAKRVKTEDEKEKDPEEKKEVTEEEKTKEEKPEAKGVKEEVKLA
# HL-60 [8] = assay: Induction of apoptosis in human HL-60 cells assessed as cleavage of caspase-9 at 20 uM after 24 hrs Western blot analysis; format: functional, cell-based; procedure, shortened: as §2
# HL-60 [9] = assay: Induction of apoptosis in human HL-60 cells assessed as late apoptotic cells at 20 uM incubated for 24 hrs by propidium iodide and annexin-V FITC staining based FACS analysis (reference value: 1.7 %); format: functional
# [10] = biological target: T3, Protein deacetylase HDAC6 (Homo sapiens, UniProt Q9UBN7); assay: Inhibition of recombinant full length C-terminal FLAG-tagged human HDAC6 expressed in baculovirus infected Sf9 cells using Boc-Lys(Ac)-AMC as substrate preincubated for 15 mins followed by substrate addition and measured after 60 mins by fluorescence based assay
# T3 sequence (Q9UBN7 whole entry): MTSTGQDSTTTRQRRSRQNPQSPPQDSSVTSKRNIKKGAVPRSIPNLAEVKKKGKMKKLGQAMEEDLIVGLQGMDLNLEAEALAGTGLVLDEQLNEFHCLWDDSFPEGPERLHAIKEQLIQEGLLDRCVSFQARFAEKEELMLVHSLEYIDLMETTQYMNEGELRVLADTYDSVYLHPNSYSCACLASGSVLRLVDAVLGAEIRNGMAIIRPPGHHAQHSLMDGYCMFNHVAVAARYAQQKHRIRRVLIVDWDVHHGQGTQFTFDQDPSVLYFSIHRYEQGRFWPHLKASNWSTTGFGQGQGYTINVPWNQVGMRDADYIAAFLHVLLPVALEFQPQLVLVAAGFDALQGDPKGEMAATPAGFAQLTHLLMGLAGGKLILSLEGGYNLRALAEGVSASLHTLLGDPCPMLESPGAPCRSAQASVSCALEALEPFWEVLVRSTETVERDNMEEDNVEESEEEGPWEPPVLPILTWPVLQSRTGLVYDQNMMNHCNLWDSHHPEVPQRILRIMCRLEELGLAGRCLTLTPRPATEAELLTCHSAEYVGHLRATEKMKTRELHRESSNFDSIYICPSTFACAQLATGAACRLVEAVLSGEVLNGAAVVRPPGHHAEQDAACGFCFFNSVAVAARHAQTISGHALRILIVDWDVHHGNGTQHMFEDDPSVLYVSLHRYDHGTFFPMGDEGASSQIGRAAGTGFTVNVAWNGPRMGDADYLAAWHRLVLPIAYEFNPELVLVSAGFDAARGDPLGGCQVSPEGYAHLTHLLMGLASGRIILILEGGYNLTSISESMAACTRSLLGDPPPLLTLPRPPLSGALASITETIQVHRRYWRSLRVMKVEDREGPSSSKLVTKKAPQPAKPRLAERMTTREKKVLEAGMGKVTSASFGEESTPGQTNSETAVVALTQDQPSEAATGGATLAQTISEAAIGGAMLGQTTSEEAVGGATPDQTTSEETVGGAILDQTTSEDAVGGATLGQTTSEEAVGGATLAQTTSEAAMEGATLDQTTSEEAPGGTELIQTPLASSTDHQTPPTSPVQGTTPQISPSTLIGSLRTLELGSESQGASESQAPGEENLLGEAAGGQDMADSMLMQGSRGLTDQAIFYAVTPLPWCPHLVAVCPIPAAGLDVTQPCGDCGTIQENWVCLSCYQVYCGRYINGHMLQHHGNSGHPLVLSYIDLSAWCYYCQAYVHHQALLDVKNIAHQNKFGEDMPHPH
# HL-60 [11] = assay: Induction of apoptosis in human HL-60 cells assessed as necrotic cells at 20 uM incubated for 24 hrs by propidium iodide and annexin-V FITC staining based FACS analysis (reference value: 0.1 %); format: functional
# [12] = biological target: Histone deacetylase 3/Nuclear receptor corepressor 2 (HDAC3/NCoR2) (Homo sapiens, UniProt O15379); assay: Inhibition of C-terminal His-tagged recombinant human HDAC3 (1 to 428 residues)/N-terminal GST-tagged recombinant human NCoR2 (395 to 489 residues) co-expressed in baculovirus infected Sf9 cells using Boc-Lys(Ac)-AMC as substrate preincubated for 15 mins followed by substrate addition and measured after 60 mins by fluorescence based assay
# Sequence of Histone deacetylase 3/Nuclear receptor corepressor 2 (HDAC3/NCoR2) (O15379 whole entry, the tested form may be a part): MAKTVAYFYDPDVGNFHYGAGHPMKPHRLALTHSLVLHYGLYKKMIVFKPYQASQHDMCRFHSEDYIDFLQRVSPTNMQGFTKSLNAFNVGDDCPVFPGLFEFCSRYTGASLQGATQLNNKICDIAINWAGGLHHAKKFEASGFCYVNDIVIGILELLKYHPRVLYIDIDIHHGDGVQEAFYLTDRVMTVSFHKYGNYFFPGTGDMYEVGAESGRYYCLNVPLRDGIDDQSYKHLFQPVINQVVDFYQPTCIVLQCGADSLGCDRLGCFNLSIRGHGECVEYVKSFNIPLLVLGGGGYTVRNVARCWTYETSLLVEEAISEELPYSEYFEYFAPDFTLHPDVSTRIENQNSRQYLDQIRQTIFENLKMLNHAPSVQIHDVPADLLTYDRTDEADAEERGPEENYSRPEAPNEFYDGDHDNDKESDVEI
# Sequence of Histone deacetylase 3/Nuclear receptor corepressor 2 (HDAC3/NCoR2) (Q9Y618 whole entry, further chain, the tested form may be a part): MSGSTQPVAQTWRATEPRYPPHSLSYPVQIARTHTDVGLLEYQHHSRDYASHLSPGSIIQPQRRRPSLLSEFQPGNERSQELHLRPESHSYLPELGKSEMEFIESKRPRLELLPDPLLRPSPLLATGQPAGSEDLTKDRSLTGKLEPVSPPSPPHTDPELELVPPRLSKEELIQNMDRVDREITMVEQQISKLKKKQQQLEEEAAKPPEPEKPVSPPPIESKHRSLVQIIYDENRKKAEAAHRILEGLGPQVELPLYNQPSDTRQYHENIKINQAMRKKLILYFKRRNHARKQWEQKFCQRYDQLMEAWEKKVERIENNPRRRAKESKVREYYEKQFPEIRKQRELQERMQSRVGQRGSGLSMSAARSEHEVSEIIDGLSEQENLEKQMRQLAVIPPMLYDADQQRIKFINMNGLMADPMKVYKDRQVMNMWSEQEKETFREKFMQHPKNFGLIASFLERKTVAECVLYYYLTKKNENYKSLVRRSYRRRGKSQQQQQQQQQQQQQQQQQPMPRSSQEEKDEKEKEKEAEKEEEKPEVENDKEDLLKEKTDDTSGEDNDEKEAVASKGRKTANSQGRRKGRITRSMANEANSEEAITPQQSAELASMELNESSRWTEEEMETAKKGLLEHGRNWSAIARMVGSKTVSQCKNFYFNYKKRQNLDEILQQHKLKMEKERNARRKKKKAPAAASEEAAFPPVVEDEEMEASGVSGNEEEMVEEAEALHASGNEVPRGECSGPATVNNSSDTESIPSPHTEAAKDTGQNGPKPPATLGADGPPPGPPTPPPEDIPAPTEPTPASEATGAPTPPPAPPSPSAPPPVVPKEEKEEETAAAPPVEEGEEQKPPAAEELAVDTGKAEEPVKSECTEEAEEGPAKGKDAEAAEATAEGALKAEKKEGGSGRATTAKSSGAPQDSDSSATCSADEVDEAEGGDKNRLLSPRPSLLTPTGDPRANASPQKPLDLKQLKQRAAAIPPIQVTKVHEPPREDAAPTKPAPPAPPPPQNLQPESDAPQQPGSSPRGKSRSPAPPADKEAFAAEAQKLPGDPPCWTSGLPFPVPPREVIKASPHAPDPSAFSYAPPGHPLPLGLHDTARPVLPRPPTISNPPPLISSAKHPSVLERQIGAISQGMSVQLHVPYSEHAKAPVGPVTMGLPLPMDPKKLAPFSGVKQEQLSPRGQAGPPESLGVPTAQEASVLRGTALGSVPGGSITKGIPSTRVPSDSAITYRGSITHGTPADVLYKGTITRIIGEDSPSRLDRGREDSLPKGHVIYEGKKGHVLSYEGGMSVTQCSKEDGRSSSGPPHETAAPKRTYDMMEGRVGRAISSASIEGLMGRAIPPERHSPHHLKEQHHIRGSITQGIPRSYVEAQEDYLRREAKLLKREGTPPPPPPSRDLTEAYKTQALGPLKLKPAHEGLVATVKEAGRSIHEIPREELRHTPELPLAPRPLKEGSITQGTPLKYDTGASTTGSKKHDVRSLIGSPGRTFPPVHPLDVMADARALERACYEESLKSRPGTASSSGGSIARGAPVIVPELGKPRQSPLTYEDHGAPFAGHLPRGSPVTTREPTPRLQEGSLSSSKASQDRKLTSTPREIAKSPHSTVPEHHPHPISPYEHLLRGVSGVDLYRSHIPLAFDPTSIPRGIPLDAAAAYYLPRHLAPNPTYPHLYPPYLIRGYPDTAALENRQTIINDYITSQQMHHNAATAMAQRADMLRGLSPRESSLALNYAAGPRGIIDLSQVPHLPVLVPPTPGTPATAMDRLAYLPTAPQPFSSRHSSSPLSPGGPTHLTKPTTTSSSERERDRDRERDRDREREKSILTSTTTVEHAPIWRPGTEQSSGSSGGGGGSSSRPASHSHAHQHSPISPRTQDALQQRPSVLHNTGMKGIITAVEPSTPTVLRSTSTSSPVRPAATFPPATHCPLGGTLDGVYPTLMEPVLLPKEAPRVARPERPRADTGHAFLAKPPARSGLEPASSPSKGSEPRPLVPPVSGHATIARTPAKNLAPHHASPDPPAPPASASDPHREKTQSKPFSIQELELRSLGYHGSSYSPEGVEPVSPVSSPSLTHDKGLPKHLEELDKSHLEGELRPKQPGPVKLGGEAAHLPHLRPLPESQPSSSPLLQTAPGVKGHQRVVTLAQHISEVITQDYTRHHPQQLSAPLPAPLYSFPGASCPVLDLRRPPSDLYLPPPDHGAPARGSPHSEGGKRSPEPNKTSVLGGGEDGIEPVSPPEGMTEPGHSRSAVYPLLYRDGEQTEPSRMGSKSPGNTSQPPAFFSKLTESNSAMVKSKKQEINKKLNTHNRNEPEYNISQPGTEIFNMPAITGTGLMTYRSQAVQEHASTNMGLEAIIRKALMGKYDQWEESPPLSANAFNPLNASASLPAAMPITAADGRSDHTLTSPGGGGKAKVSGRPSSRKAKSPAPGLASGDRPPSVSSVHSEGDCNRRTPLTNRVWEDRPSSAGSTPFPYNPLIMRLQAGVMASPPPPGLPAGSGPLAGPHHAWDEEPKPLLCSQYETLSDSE
# Histone deacetylase 1 [13] = biological target: T2, Histone deacetylase 1; assay: Inhibition of HDAC1 in human HL-60 cells assessed as increase in Ac-H3 level at 2 uM incubated for 24 hrs by Western blot analysis; format: cell-based; procedure, shortened: as §1
# HL-60 [14] = assay: Growth inhibition of human HL-60 cells after 72 hrs by trypan blue dye based assay; format: functional
# Procedure, shortened: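 HL-60 leukemia cells were exposed to compound for 72 h. Growth inhibition is reported as IG50 (half the growth inhibition concentration), as means plus SD of three independent experiments.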
# HL-60 [15] = assay: Induction of apoptosis in human HL-60 cells assessed as cleavage of caspase-8 at 20 uM after 24 hrs Western blot analysis; format: functional, cell-based; procedure, shortened: as §2
# HL-60 [16] = assay: Induction of apoptosis in human HL-60 cells assessed as necrotic cells at 40 uM incubated for 24 hrs by propidium iodide and annexin-V FITC staining based FACS analysis (reference value: 0.1 %); format: functional
# [17] = biological target: Histone deacetylase 3 (Homo sapiens) (UniProt O15379); assay: Inhibition of HDAC3 in human HL-60 cells assessed as increase in Ac-H3 level at 20 uM incubated for 24 hrs by Western blot analysis; format: cell-based; procedure, shortened: as §1
# Sequence of Histone deacetylase 3 (Homo sapiens) (O15379 whole entry): as the sequence (O15379 whole entry, the tested form may be a part) above
# HL-60 [18] = assay: Induction of apoptosis in human HL-60 cells assessed as early apoptotic cells at 20 uM incubated for 24 hrs by propidium iodide and annexin-V FITC staining based FACS analysis (reference value: 2.0 %); format: functional
# Histone deacetylase 2 [19] = biological target: T1, Histone deacetylase 2; assay: Inhibition of recombinant full length C-terminal FLAG-tagged human HDAC2 expressed in baculovirus infected Sf9 cells using Boc-Lys(Ac)-AMC as substrate preincubated for 15 mins followed by substrate addition and measured after 60 mins by fluorescence based assay
# HL-60 [20] = assay: Induction of apoptosis in human HL-60 cells assessed as late apoptotic cells at 40 uM incubated for 24 hrs by propidium iodide and annexin-V FITC staining based FACS analysis (reference value: 1.7 %); format: functional
# HL-60 [21] = assay: Induction of apoptosis in human HL-60 cells assessed as late apoptotic cells at 2 uM incubated for 24 hrs by propidium iodide and annexin-V FITC staining based FACS analysis (reference value: 4.8 %); format: functional
# HL-60 [22] = assay: Induction of apoptosis in human HL-60 cells assessed as necrotic cells at 2 uM incubated for 24 hrs by propidium iodide and annexin-V FITC staining based FACS analysis (reference value: 0.3 %); format: functional
# HL-60 [23] = assay: Induction of apoptosis in human HL-60 cells assessed as early apoptotic cells at 2 uM incubated for 24 hrs by propidium iodide and annexin-V FITC staining based FACS analysis (reference value: 2.8 %); format: functional
# [24] = biological target: T4, Protein deacetylase HDAC6 (Homo sapiens) (UniProt Q9UBN7); assay: Inhibition of HDAC6 in human HL-60 cells assessed as increase in acetylated alpha tubulin level at 0.5 uM after 24 hrs by Western blot analysis; format: cell-based; procedure, shortened: as §1
# T4 sequence (whole entry): T3 sequence (Q9UBN7 whole entry)
# A549 = assay: Antiproliferative activity against human A549 cells assessed as cell growth inhibition incubated for 96 hrs by MTT assay; format: functional
# HCT-116 = assay: Antiproliferative activity against human HCT-116 cells assessed as cell growth inhibition incubated for 96 hrs by MTT assay; format: functional
# [25] = Antiproliferative activity against mouse LL/2 cells assessed as cell growth inhibition incubated for 96 hrs by MTT assay; format: functional, Lewis lung carcinoma
# MCF7 = assay: Antiproliferative activity against human MCF7 cells assessed as cell growth inhibition incubated for 96 hrs by MTT assay; format: functional
# [26] = Toxicity in mouse LL/2 cells inoculated C57BL/6J mouse assessed as effect on body weight by measuring end body weight at 100 mg/kg, ip administered for 12 days and measured for every 2 days (reference value: 17.8 +/- 0.7 g); format: organism-based; conditions: in vivo, 288 h, time 12 day
# [27] = Antitumor activity against mouse LL/2 cells inoculated in C57BL/6J mouse assessed as reduction of tumor weight at 100 mg/kg, ip administered for 12 days and measured at day 14 (reference value: 1.2 +/- 0.3 g); format: functional, Lewis lung carcinoma; conditions: time 12 day
# [28] = Antitumor activity against mouse LL/2 cells inoculated in C57BL/6J mouse assessed as tumor growth inhibition at 100 mg/kg, ip administered for 12 days; format: functional, Lewis lung carcinoma; design: scale not given: the % may be the effect or the level left; conditions: time 12 day
# [29] = Toxicity in mouse LL/2 cells inoculated C57BL/6J mouse assessed as effect on body weight by measuring initial body weight at 100 mg/kg, ip administered for 12 days and measured for every 2 days (reference value: 18.6 +/- 0.8 g); format: organism-based; conditions: in vivo, 288 h, time 12 day
SMILES,inhibition (Histone deacetylase 2 [2]),IC50 (Histone deacetylase 1 [7]),IC50 [10],IC50 [12],inhibition (Histone deacetylase 1 [13]),inhibition [17],IC50 (Histone deacetylase 2 [19]),viability at 20 µM (HL-60 [1]),Activity (HL-60 [3]),Activity (HL-60 [4]),viability at 40 µM (HL-60 [5]),Activity (HL-60 [6]),Activity (HL-60 [8]),Activity (HL-60 [9]),Activity (HL-60 [11]),IG50 (HL-60 [14]),Activity (HL-60 [15]),Activity (HL-60 [16]),Activity (HL-60 [18]),Activity (HL-60 [20]),also measured
O=C(CCCCCCC(=O)Nc1ccc([C@H]2O[C@@H](CSc3nc(-c4ccccc4)c(-c4ccccc4)o3)C[C@@H](c3ccc(CO)cc3)O2)cc1)NO [TUBACIN],,,,,,,,,,,,,,,,,,,,,Activity (HL-60 [21]): 8.8%; Activity (HL-60 [22]): 0.8%; Activity (HL-60 [23]): 3.9%; inhibition [24]: Active
Nc1ccccc1NC(=O)CCCCCCCNC(=O)/C(Cc1ccc(O)c(Br)c1)=N/O,,> 1000 nM,> 1000 nM,170 nM,,,> 1000 nM,,,,,,,,,5.2 µM,,,,,IG50 (A549): 26 µM; IG50 (HCT-116): 11.9 µM; Activity [26]: 18.5 g; IG50 [25]: 12.2 µM; Activity [27]: 0.8 g; Activity [28]: 36.5%; Activity [29]: 18.6 g; IG50 (MCF7): 17.9 µM

# Now from value to compound, other results behind:
inhibition (Histone deacetylase 2 [2]),IC50 (Histone deacetylase 1 [7]),IC50 [10],IC50 [12],inhibition (Histone deacetylase 1 [13]),inhibition [17],IC50 (Histone deacetylase 2 [19]),SMILES,viability at 20 µM (HL-60 [1]),Activity (HL-60 [3]),Activity (HL-60 [4]),viability at 40 µM (HL-60 [5]),Activity (HL-60 [6]),Activity (HL-60 [8]),Activity (HL-60 [9]),Activity (HL-60 [11]),IG50 (HL-60 [14]),Activity (HL-60 [15]),Activity (HL-60 [16]),Activity (HL-60 [18]),Activity (HL-60 [20]),also measured
inactive,> 1000 nM,> 1000 nM,130 nM,inactive,Active,> 1000 nM,Nc1ccccc1NC(=O)CCCCCCNC(=O)/C(Cc1ccc(O)c(Br)c1)=N/O,94.2%,3.1%,inactive,87.9%,inactive,inactive,4%,0.1%,14 µM,inactive,0.6%,1.7%,8.4%,
inactive,> 1000 nM,> 1000 nM,180 nM,inactive,Active,> 1000 nM,Nc1ccccc1NC(=O)CCCCCNC(=O)/C(Cc1ccc(O)c(Br)c1)=N/O,95.6%,3.8%,inactive,85.7%,inactive,inactive,2.8%,0.1%,14.3 µM,inactive,0.4%,1.5%,10.2%,
,,,,inactive,,,Nc1cc(F)ccc1NC(=O)/C=C/c1cnn(C/C=C/c2ccccc2)c1,89.3%,4.8%,,75.1%,,,7.2%,0.5%,6.1 µM,,2.9%,3%,17.2%,IG50 (A549): 28.3 µM; IG50 (HCT-116): 22 µM; IG50 [25]: 10.8 µM; IG50 (MCF7): 30 µM
